Measurements gathered from unrelated publications.
Each line is one published result; the experiments were not run side by side.

`CCC[C@@](N)(CO)CCc1ccc(OCCCCCC(C)C)cc1` has a Cmax of 1030 nM (rat, plasma; oral, 100 mg/kg).
For `C#Cc1ccc2c(c1)C(c1ccccn1)=NCc1c(-c3cnco3)ncn1-2`, the Cmax was 395 nM (rat, plasma; oral, 2 mg/kg).
For `N=c1c2c(-c3ccccc3)c(-c3ccccc3)n(Cc3ccccc3)c2ncn1[C@H]1CC[C@H](O)CC1`, the Cmax was 133 ng/mL (male Sprague-Dawley rat, plasma; oral, 2 mg/kg, single dose).
`[2H]C([2H])([2H])n1cc2cc(Nc3nc(=O)n(Cc4ncn(C)n4)c(=O)n3Cc3cc(F)c(F)cc3F)c(Cl)cc2n1` has a Cmax of 23900 ng/mL (male Sprague-Dawley rat, plasma; intravenous, 5 mg/kg).
`O=C(Nc1cccnn1)N1CCN([C@@H]2CCOc3cc(C(F)(F)F)ccc32)CC1` gave a Cmax of 1520 nM (male Sprague-Dawley rat, plasma; oral, 3 mg/kg).
With `O=C([O-])C(=O)[O-].[NH-][C@@H]1CCCC[C@H]1[NH-].[Pt+4]` (relative stereo) the Cmax was 2450 ng/mL (rat, plasma; intravenous, 5 mg/kg).
The Cmax of `CCCCCn1nc(C(=O)Nc2cccc3ccccc23)c2ccccc21` is reported as 213 ng/mL (male Long-Evans rat, plasma; intraperitoneal, 3 mg/kg).
`COc1ncccc1-c1cnn2ccc(N3CCN(C(=O)OC(C)C)CC3)nc12` gave a Cmax of 3100 nM (rat, plasma; oral, 10 mg/kg).
For `COc1ccc2c3c1O[C@H]1C[C@@H](OC(=O)c4ccccc4)C=C[C@@]31CCN(C)C2`, the Cmax was 13600 ng/g (rat, brain; intravenous, 5 mg/kg).
For `CCCCCCCC(=O)N[C@@H](CCCCN)C(=O)N[C@@H](CCCCN)C(=O)N[C@@H](C)C(=O)N[C@@H](CC(C)C)C(=O)N[C@@H](CCCCN)C(=O)N[C@@H](CC(C)C)C(=O)N[C@@H](C)C(=O)N[C@@H](CCCCN)C(=O)N[C@@H](CCCCN)C(=O)N1CCC[C@H]1C(=O)N[C@@H](CC(C)C)C(=O)N[C@@H](CCCCN)C(=O)N[C@@H](CC(C)C)C(=O)N[C@@H](CC(C)C)C(=O)N[C@@H](CCCCN)C(N)=O`, the Cmax was 273 ng/mL (male Sprague-Dawley rat, blood; intravenous, 3 mg/kg, infusion).
`CCCCCn1cc(C(=O)Nc2cccc3ccccc23)c2ccccc21` gave a Cmax of 296 ng/mL (male Long-Evans rat, plasma; intraperitoneal, 3 mg/kg).
`Cl.Cl.O=C(CCN1CCCCC1)c1ccc(-c2ccc(C(=O)CCN3CCCCC3)cc2)cc1` gave a Cmax of 725 ng/mL (Sprague-Dawley rat, plasma; intravenous, 5 mg/kg).
`COC(=O)C(NC(=O)c1cn(CCCCCF)c2ccccc12)C(C)(C)C` (stereo not drawn) has a Cmax of 1.72 ng/mL (male Sprague-Dawley rat, plasma; subcutaneous, 50 µg/kg).
With `[2H]C([2H])(c1cc(F)c(F)cc1F)n1c(=O)n(Cc2ncn(C)n2)c(=O)[nH]/c1=N\c1cc2cn(C)nc2cc1Cl` the Cmax was 25200 ng/mL (male Sprague-Dawley rat, plasma; intravenous, 5 mg/kg).
`Cc1ncc(C)n2nc(/C=C/c3nc(N4CCCC4)cc(N4CCOCC4)n3)nc12` gave a Cmax of 36 nM (male Sprague-Dawley rat, plasma; oral, 0.3 mg/kg).
